One series deals with Coagulation factor X (Homo sapiens, UniProt P00742). In words: Inhibition of factor 10a by amidolytic assay. In short, it runs like this:
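[…] taken as the mean of at least three experiments. Variation between runs stated as under 10%.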

A further series concerns the target Coagulation factor IX (Homo sapiens, UniProt P00740). Briefly: Inhibition of human recombinant factor 9a by amidolytic assay.
Series [1] has as its system Plasma. In words: Anticoagulant potency in human plasma assessed as concentration required to double the […]. Format: functional. In short, it runs like this: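 Citrated plasma from healthy volunteers, centrifuged at 2000g for 10 min and held on ice. Plasma incubated 1 min at 37 C, aPTT reagent (FSL) added, then 3 min at 37 C. Clotting started with 0.025 M CaCl2. Clot formation read at 660 nm on an automated coagulation analyzer.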

The nature of series [2]: Selectivity ratio of Ki for factor 10a to Ki for human recombinant factor 9a.
The nature of series [3]: Selectivity ratio of Ki for uPA to Ki for human recombinant factor 9a.
Series [4] relates to Plasma. Briefly: Anticoagulant potency in human plasma assessed as concentration required to double the prothrombin time. Format: functional. In short, it runs like this: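 Citrated plasma from healthy volunteers, centrifuged at 2000g for 10 min and held on ice. Plasma incubated 3 min at 37 C before addition of thromboplastin PT reagent (Thromborel S). Clot formation followed at 660 nm in an automated coagulation analyzer.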

Series [5] concerns Plasma. In words: Anticoagulant potency in human plasma assessed as concentration required to double the thrombin time. The series is classed as functional. In short, it runs like this: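 Plasma from citrated blood of healthy volunteers, centrifuged at 2000g for 10 min and kept on ice. Plasma incubated 2 min at 37 C, then thrombin reagent added. Clotting time monitored at 660 nm on an automated analyzer.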

Series [6] is described as follows: Protein binding in human plasma. Conditions: read-out: PPB (converted). The series is classed as ADME, cell-free.
In series [7] the target is Urokinase-type plasminogen activator (Homo sapiens, UniProt P00749).
A short description of series [8]: Cmax in anesthetized Sprague-Dawley rat at 5 mg/kg, iv. Format: ADME, organism-based. Details: dose 5 mg/kg, route intravenous. Conditions: in vivo. The gist of the method: (§1)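 Bolus iv injection over 15 s into anesthetised rats, 3 per group. Citrated blood taken under anesthesia predose and at 2, 5, 15, 30 min and 1, 2, 3 h. Plasma obtained by centrifugation at 1700g, 20 C, 5 min, then stored at -80 C. Two acetonitrile precipitations before drug measurement. Parameters derived by noncompartmental analysis of concentration–time curve.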

The nature of series [9]: AUC (0 to infinity) in anesthetized Sprague-Dawley rat at 5 mg/kg, iv. The series is classed as ADME, organism-based. Set-up: dose 5 mg/kg, route intravenous, time infinity. The conditions noted are these: plasma. In short, it runs like this:
as §1

Series [10] can be described thus: Half life in anesthetized Sprague-Dawley rat at 5 mg/kg, iv. The series is classed as ADME, organism-based. Details: dose 5 mg/kg, route intravenous. Conditions: in vivo. In short, it runs like this:
as §1

Series [11] is described as follows: Clearance in anesthetized Sprague-Dawley rat at 5 mg/kg, iv. Set-up: dose 5 mg/kg, route intravenous. The conditions noted are these: in vivo. The series is classed as ADME, organism-based. The gist of the method:
as §1

Series [12] in a line: Metabolic stability in human liver assessed as turnover. The conditions noted are these: read-out: Stability. Format: ADME, tissue-based.

Molecules are shown by their SMILES. Some results are limits rather than exact numbers.

Coagulation factor IX, sequence (P00740 47-191 limits assumed): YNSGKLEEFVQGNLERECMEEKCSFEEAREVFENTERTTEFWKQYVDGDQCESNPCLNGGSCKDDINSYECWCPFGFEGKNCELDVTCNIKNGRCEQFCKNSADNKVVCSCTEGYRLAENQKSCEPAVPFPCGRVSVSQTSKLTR
Coagulation factor IX, sequence (P00740 227-461 limits assumed): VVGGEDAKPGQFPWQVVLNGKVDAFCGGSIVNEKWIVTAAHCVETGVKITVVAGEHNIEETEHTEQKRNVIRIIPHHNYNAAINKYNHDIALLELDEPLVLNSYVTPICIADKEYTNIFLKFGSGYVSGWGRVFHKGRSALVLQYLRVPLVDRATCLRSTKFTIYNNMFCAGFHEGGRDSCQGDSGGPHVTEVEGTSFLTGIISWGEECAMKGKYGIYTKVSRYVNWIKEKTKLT
Coagulation factor X, sequence (P00742 41-179 limits assumed): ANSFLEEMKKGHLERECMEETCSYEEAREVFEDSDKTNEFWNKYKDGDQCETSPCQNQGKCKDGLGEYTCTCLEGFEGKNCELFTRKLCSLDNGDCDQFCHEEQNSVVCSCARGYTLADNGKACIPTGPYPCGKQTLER
Coagulation factor X, sequence (P00742 235-488 limits assumed): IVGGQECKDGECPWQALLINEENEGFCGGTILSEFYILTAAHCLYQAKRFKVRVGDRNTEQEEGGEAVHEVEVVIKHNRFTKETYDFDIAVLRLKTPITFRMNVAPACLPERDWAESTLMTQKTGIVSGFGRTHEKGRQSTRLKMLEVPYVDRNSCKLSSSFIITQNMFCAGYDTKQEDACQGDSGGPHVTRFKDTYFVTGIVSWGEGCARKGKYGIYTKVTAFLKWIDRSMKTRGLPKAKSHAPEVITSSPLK

In general, Ki refers to the equilibrium dissociation constant of an inhibitor or competing ligand from its target. For the compound `Cc1nn(C)c(CNC(C)C)c1NC(=O)OCC(Oc1cccc2sc(C(=N)N)cc12)c1ccccc1` (stereo not given), the results for the Ki (at Coagulation factor X; on Coagulation factor IX; in [7]) were 1630 nM, 3 nM and 151 nM, respectively. Further, the Activity in the series on Plasma [1] worked out at 5.9 µM; in the series on Plasma [4], 29 µM; in the series on Plasma [5] it was 25 µM. Further, the Ratio Ki came out at 542 in series [2] and 50 in series [3]. Further, in series [6], the fraction unbound was 0.04.
The Cmax is the peak of the concentration-time curve. One may read the AUC(0-inf) as total exposure, with the tail of the curve extrapolated. A high value points to more exposure. The term half-life denotes the time in which the quantity being followed falls by half. Low values mean rapid decline, high ones slow decline. For orientation: clearance means the volume of plasma or blood freed of the substance per unit of time. A high value points to a high capacity for elimination. As to `Cc1cc(NC(=O)OCC(Oc2cccc3sc(C(=N)N)cc23)c2ccccc2)n(C)n1` (stereo not given), the values for the Ki (at Coagulation factor X; on Coagulation factor IX; in series [7]) were 2050 nM, 10 nM and 169 nM, respectively. The Activity in the series on Plasma [1] was found to be 12.8 µM; with Plasma [4], 57 µM; with Plasma [5], 60 µM. Further, the figures for the Ratio Ki in [2] and in series [3] were 205 and 17, respectively. In series [6], the fraction unbound was 0.04. In [8], this compound returned a Cmax of 5.19 µM. In series [9], this compound returned an AUC(0-inf) of 0.951 µM·h. The half-life in [10] is 2.1 h. The same compound registered a clearance in series [11] of 129 mL/min/kg. Moreover, the metabolised in series [12] is 18%.
On to `CNCc1c(NC(=O)OCC(Oc2cccc3sc(C(=N)N)cc23)c2ccccc2)c(C)nn1C` (stereo not given), for which the values for the Ki (on Coagulation factor X; on Coagulation factor IX; in [7]) were 2380 nM, 5 nM and 156 nM, respectively. For the same compound, the Activity in the series on Plasma [1] worked out at 7.7 µM; in the series on Plasma [4], 42 µM; with Plasma [5] it was 56 µM. Further, the results for the Ratio Ki in [2] and in series [3] were 475 and 31, respectively. Moreover, in series [6], the fraction unbound is 0.05.
On to `Cc1n[nH]c(C)c1NC(=O)OCC(Oc1cccc2sc(C(=N)N)cc12)c1ccccc1` (stereo not given), for which the Ki on Coagulation factor X was found to be 2840 nM; at Coagulation factor IX it was 8 nM; in series [7] it was 58 nM. The Activity is 11.7 µM with Plasma [1], 63 µM in the series on Plasma [4] and greater than 80 µM with Plasma [5]. In addition, the Ratio Ki was 360 in [2] and 7 in [3]. Besides, the fraction unbound in series [6] is 0.05.
Take `N=C(N)c1cc2c(OC(COC(=O)Nc3ccccc3CN3CCNCC3)c3ccccc3)cccc2s1` (stereo not given): the values for the Ki (at Coagulation factor X; on Coagulation factor IX; in [7]) were 354 nM, 3 nM and 833 nM, respectively. The Activity in the series with Plasma [1] is 5 µM; in the series with Plasma [4], 17 µM; with Plasma [5], 20 µM. The Ratio Ki in series [2] turned out to be 118; in series [3], 278. The fraction unbound in series [6] was 0.05.
For the compound `N=C(N)c1cc2c(OC(COC(=O)Nc3ccc(F)cc3)c3ccccc3)cccc2s1` (stereo not given), the values for the Ki (at Coagulation factor X; at Coagulation factor IX; in series [7]) were 1700 nM, 8 nM and 780 nM, respectively. For the same compound, the Ratio Ki was found to be 213 in [2] and 98 in series [3]. Further, in series [8], the Cmax was 10.5 µM. The AUC(0-inf) in series [9] turned out to be 5.19 µM·h. In addition, the half-life in series [10] was 5.5 h. The clearance in series [11] is 32.4 mL/min/kg. Also, in [12], the metabolised came out at 11%.
